Experiments:
HCT-116 = assay: Cytotoxicity against human HCT116 cells assessed as growth inhibition after 72 hrs by MTT assay; assay type: functional, cell-based; conditions: HCT-116, 72 h
Method in brief: (§1)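 Cells exposed to compound for 72 h, then MTT added. Formazan crystals dissolved in DMSO and absorbance read at 570 nm. Run in triplicate in three independent experiments. IC₅₀ (50% cell growth inhibition) derived by dose-effect analysis.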

[1] = target: RAC-alpha serine/threonine-protein kinase (Homo sapiens, UniProt P31749); assay: Inhibition of AKT1 (unknown origin) using ATP/eNOS as substrate incubated for 5 mins prior to substrate addition measured after 30 mins by fluorescence polarization assay
OVCAR-8 = assay: Cytotoxicity against human OVCAR8 cells assessed as growth inhibition after 72 hrs by MTT assay; assay type: functional, cell-based; conditions: OVCAR-8, 72 h; method in brief: as §1

Sequence of RAC-alpha serine/threonine-protein kinase (P31749 whole entry): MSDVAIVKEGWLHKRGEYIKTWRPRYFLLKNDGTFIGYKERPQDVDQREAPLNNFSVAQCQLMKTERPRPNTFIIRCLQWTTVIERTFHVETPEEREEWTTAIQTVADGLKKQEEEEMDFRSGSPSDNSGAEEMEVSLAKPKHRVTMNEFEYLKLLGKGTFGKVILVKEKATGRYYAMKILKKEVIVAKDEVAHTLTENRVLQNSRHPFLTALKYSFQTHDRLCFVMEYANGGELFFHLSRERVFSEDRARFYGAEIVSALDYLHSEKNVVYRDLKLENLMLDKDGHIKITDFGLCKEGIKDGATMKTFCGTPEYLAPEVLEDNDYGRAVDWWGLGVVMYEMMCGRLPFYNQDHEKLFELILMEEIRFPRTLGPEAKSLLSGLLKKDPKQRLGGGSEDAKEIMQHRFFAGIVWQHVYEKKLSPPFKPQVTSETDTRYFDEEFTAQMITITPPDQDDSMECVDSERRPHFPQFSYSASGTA

IC50 [1] | Compound | IC50 (HCT-116) | IC50 (OVCAR-8)
1.83 µM | CNc1cc(N2CCC(CN)(c3ccc(Cl)c(Cl)c3)CC2)ncn1 | 16.7 µM | –
4.32 µM | NCC1(c2ccc(Cl)c(Cl)c2)CCN(c2cc(N)ncn2)CC1 | 19.8 µM | –
1.83 µM | Nc1ncnc(N2CCN(C(=O)[C@@H](N)Cc3ccccc3)CC2)c1Cl | 28.7 µM | –
0.017 µM | Nc1ncnc(N2CCN(C(=O)C(N)Cc3ccc(Cl)cc3)CC2)c1Cl (racemic) | 4.36 µM | 26.1 µM
0.0077 µM | Nc1ncnc(N2CCN(C(=O)C(N)Cc3ccc(Cl)cc3)CC2)c1Br (racemic) | 5.15 µM | 22.7 µM
0.432 µM | Nc1ncnc(N2CCN(C(=O)C(N)Cc3ccccc3)CC2)c1Br (racemic) | 6.19 µM | –
